Assay results from ChEMBL document CHEMBL4622987, “Folate Receptor Targeting and Cathepsin B-Sensitive Drug Delivery System for Selective Cancer Cell Death and Imaging” (ACS Med Chem Lett, 2020).

Key:
Cathepsin B [1] = biological target: T1, Cathepsin B (Homo sapiens, UniProt P07858); experiment: Prodrug release assessed as cathepsin B (unknown origin)-mediated cleavage of GFLG peptide of parent compound by measuring formation of 7-ethyl-10-hydroxycamptothecin at 37 degreeC in presence of cathepsin B inhibitor CA-074 Me by fluorescence spectroscopy; assay type: ADME
Cathepsin B [2] = biological target: T1, Cathepsin B; experiment: Prodrug release assessed as cathepsin B (unknown origin)-mediated cleavage of GFLG peptide of parent compound by measuring formation of 7-ethyl-10-hydroxycamptothecin at 37 degreeC by fluorescence spectroscopy; assay type: ADME
In short: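 The conjugate was incubated with cathepsin B at 37 °C, alongside an enzyme-free control. Release of free SN38 was followed as the rise in fluorescence over time (λex 365 nm, λem 540 nm).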

Cathepsin B [3] = biological target: T1, Cathepsin B; experiment: Prodrug release assessed as cathepsin B (unknown origin)-mediated cleavage of GFLG peptide of parent compound by measuring retention time of 7-ethyl-10-hydroxycamptothecin by RP-HPLC analysis/mass spectrometry; assay type: ADME
In short: (§1)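 The cathepsin B digest of the conjugate was analysed by analytical RP-HPLC with mass spectrometry. Cleavage products were assigned from their retention times and [M+H]+ or [M+Na]+ ions.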

Cathepsin B [4] = biological target: T1, Cathepsin B; experiment: Prodrug release assessed as cathepsin B (unknown origin)-mediated cleavage of parent compound by measuring retention time of folic acid linked-glycyl-hydroxypehylalanine by RP-HPLC analysis/mass spectrometry; assay type: ADME; in short: as §1
Cathepsin B [5] = biological target: T1, Cathepsin B; experiment: Prodrug release assessed as cathepsin B (unknown origin)-mediated cleavage of parent compound by measuring retention time of cyclic dipeptide matography-mass spectrometry; assay type: ADME
[6] = Drug uptake in folate receptor negative human A549 cells assessed as accumulation of compound in lysosomes by measuring fluorescence intensity at 5 uM incubated for 24 hrs by Hoechst 33342 staining based confocal microscopy; assay type: ADME, cell-based; details: a549, 24 h
In short: (§2)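 Cells were incubated with 5 μM conjugate for 24 h. Nuclei were counterstained with Hoechst 33342 (1 μg/mL). Cellular fluorescence and its localisation were imaged by confocal microscopy.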

[7] = Drug uptake in folate receptor negative human 16HBE cells assessed as accumulation of compound at 5 uM incubated for 24 hrs by Hoechst 33342 staining based confocal microscopy; assay type: ADME, cell-based; details: 16hbe14o-; in short: as §2
Cathepsin B [8] = biological target: T1, Cathepsin B; experiment: Prodrug release in FR-overexpressing human SKHEP1 cells assessed as cathepsin B-mediated 7-ethyl-10-hydroxycamptothecin accumulation in nucleus at 5 uM preincubated with cathepsin B inhibitor CA-074 Me for 24 hrs followed by compound treatment for 24 hrs by Hoechst 33342 staining based confocal microscopy; assay type: ADME, cell-based; details: sk-hep1, 24 h
In short: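 SK-Hep-1 cells were pretreated with 20 μM CA-074 Me (cathepsin B inhibitor) for 24 h, then given 5 μM conjugate for 24 h. Nuclei were stained with Hoechst 33342 (1 μg/mL), and cells were imaged by confocal microscopy.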

Cathepsin B [9] = biological target: T1, Cathepsin B; experiment: Prodrug release in FR-overexpressing human SKHEP1 cells assessed as cathepsin B-mediated 7-ethyl-10-hydroxycamptothecin accumulation in nucleus at 5 uM incubated for 24 hrs by Hoechst 33342 staining based confocal microscopy; assay type: ADME, cell-based; details: sk-hep1, 24 h; in short: as §2
SK-HEP1 = experiment: Cytotoxicity against FR-positive human SKHEP1 cells assessed as reduction in cell viability measured after 72 hrs by MTT assay; assay type: functional, cell-based; details: SK-HEP1, 72 h
In short: (§3)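 Cancer or normal human cells were exposed to a range of concentrations for 72 h. Viability was read by MTT assay. IC50 was derived from the concentration–response curves, and percent viability loss was taken at 20 μM.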

HeLa = experiment: Cytotoxicity against FR-positive human HeLa cells assessed as reduction in cell viability measured after 72 hrs by MTT assay; assay type: functional, cell-based; in short: as §3
SiHa = experiment: Cytotoxicity against FR-positive human SiHa cells assessed as reduction in cell viability measured after 72 hrs by MTT assay; assay type: functional, cell-based; in short: as §3
A549 [10] = experiment: Cytotoxicity against FR-negative human A549 cells assessed as reduction in cell viability at 20 uM measured after 72 hrs by MTT assay relative to control; assay type: functional; details: A549, 72 h; in short: as §3
[11] = Cytotoxicity against human 16HBE cells assessed as reduction in cell viability at 20 uM measured after 72 hrs by MTT assay relative to control; assay type: cell-based; details: 16HBE (16HBE14o-) cells, read-out: INH; in short: as §3
[12] = Retention time of the compound by RP-HPLC analysis/mass spectrometry; assay type: physicochemical
Cathepsin B [13] = biological target: T1, Cathepsin B; experiment: Prodrug release in FR-overexpressing human SKHEP1 cells assessed as cathepsin B-mediated 7-ethyl-10-hydroxycamptothecin accumulation in nucleus at 5 uM preincubated with folic acid for 1 hr followed by compound treatment for 24 hrs by Hoechst 33342 staining based confocal microscopy; assay type: ADME, cell-based; details: sk-hep1, 24 h
In short: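 SK-Hep-1 cells were pre-exposed to 3 mM free folic acid for 1 h to block the folate receptor, then given 5 μM conjugate for 24 h. Hoechst 33342 (1 μg/mL) was used as the nuclear stain, with confocal microscopy read-out.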

16HBE14o- = experiment: Cytotoxicity against human 16HBE cells assessed as reduction in cell viability measured after 72 hrs by MTT assay; assay type: cell-based
A549 [14] = experiment: Cytotoxicity against FR-negative human A549 cells assessed as reduction in cell viability measured after 72 hrs by MTT assay; assay type: functional, cell-based; details: A549, 72 h

CCc1c2c(nc3ccc(OCc4ccc(NC(=O)CNC(=O)[C@H](CC(C)C)NC(=O)[C@H](Cc5ccccc5)NC(=O)CNC(=O)COCCOCCOCCOCc5cn(CCOCCOCCOCCNC(=O)CC[C@H](NC(=O)c6ccc(NCc7cnc8nc(N)[nH]c(=O)c8n7)cc6)C(=O)O)nn5)cc4)cc13)-c1cc3c(c(=O)n1C2)COC(=O)[C@]3(O)CC
Drug metabolism (Cathepsin B [1]): Metabolite_Notdetected
Drug metabolism (Cathepsin B [2]): Metabolite_Detected
Retention_time (Cathepsin B [3]): 23.6 min
Retention_time (Cathepsin B [4]): 21.4 min
Retention_time (Cathepsin B [5]): 34 min
Drug uptake [6]: Not Active
Drug uptake [7]: Not Active
Drug metabolism (Cathepsin B [8]): Metabolite_Notdetected
Drug metabolism (Cathepsin B [9]): Metabolite_Detected
IC50 (SK-HEP1): 2000 to 3000 nM
IC50 (HeLa): 2000 to 3000 nM
IC50 (SiHa): 2000 to 3000 nM
inhibition at 20 µM (A549 [10]): 51%
cytotoxicity at 72 h, 20 µM [11]: 24%
Retention_time [12]: 26.4 min
Drug metabolism (Cathepsin B [13]): Metabolite_Notdetected

CCc1c2c(nc3ccc(O)cc13)-c1cc3c(c(=O)n1C2)COC(=O)[C@]3(O)CC [7-ETHYL-10-HYDROXYCAMPTOTHECIN]
IC50 (SK-HEP1): 300 to 1000 nM
IC50 (HeLa): 300 to 1000 nM
IC50 (SiHa): 300 to 1000 nM
IC50 (16HBE14o-): 300 to 1000 nM
IC50 (A549 [14]): 300 to 1000 nM
